Data on five compounds can be found in ChEMBL document CHEMBL1134779, “Synthesis and characterization of the antitumor activities of analogues of meridine, a marine pyridoacridine alkaloid” (J Med Chem, 2001).

For one test, the system named is J82. Nature of the test: In vitro inhibition of J82 (human bladder cancer) cell growth. The test is classed as functional, cell-based. The method, boiled down:
(§1)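 Human cancer lines from ATCC, grown at 37 °C in sealed dishes in Eagle's MEM with 5% FCS. Cells were seeded at 40000 cells/mL and plated for 24 h before drug exposure. Six concentrations from 10^-5 to 10^-10 M were tested. Growth was read by MTT reduction to formazan at 570 nm (reference 630 nm), in sextuplicate. IC50 is the concentration giving 50% growth reduction versus control.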

The subject of another test is PC-3. Description: In vitro inhibition of PC-3 (human prostate cancer) cell growth. The test is classed as functional, cell-based. The method, boiled down:
as §1

The test system of another test is MCF7. Nature of the test: In vitro inhibition of MCF-7 (human breast cancer) cell growth. The test is classed as functional, cell-based. The method, boiled down:
as §1

In a further test the test system is U-87 MG. Nature of the test: In vitro inhibition of U-87 MG (human glioblastoma) cell growth. It is filed as functional, cell-based, U-87MG ATCC. A digest of the protocol: as §1
The subject of test [1] is T47D. Description: Ctotoxic related antitumor activity against human cancer cell lines T-47 D. It is filed as functional, cell-based. A digest of the protocol:
as §1

For a further test, the system named is SW1088 (human). Nature of the test: In vitro inhibition of SW1088 (human astrocytoma) cell growth.
A short description of test [2]: In vitro inhibition of T24 (human bladder cancer) cell growth. The test is classed as functional, cell-based. The note with it: T-24. A digest of the protocol: as §1
Another test relates to A-427. Description: In vitro inhibition of A-427 (human lung cancer) cell growth. It is filed as functional, cell-based. A digest of the protocol:
as §1

A further test relates to LoVo. Nature of the test: In vitro inhibition of LoVo (human colon cancer) cell growth. The test is classed as functional, cell-based. A digest of the protocol:
as §1

The test system of a further test is A549. Description: In vitro inhibition of A549 (human lung cancer) cell growth. The test is classed as functional, cell-based. A digest of the protocol: as §1
The test system of a further test is U373 MG. Nature of the test: In vitro inhibition of U-373 MG (human glioblastoma) cell growth. The test is classed as functional, cell-based, U-373MG ATCC. The method, boiled down: as §1
The subject of a further test is HCT-15. Nature of the test: In vitro inhibition of HCT-15 (human colon cancer) cell growth. The test is classed as functional, cell-based. The method, boiled down:
as §1

In test [3] the test system is T47D. Nature of the test: In vitro inhibition of T-47D (human breast cancer) cell growth. The test is classed as functional, cell-based. The method, boiled down: as §1

The structures appear in SMILES notation.

For orientation: IC50 means the midpoint of a concentration-inhibition curve. Turning to `CCOC(=O)c1cnc2c(c1)C(=O)c1c(-c3ccccc3NC(=O)C(F)(F)F)ccnc1C2=O`, the half-inhibitory concentration (IC50) was 5.2 µM in the test on J82; 1.3 µM with PC-3; 0.5 µM in the test on MCF7; 0.08 µM in the test on U-87 MG; 2.6 µM in the test with T47D [1]; 0.8 µM in the test on SW1088 (human). In addition, the IC50 was 0.6 µM in [2]; 0.6 µM with A-427; 0.8 µM in the test with LoVo; 0.09 µM with A549; 0.4 µM with U373 MG; 0.1 µM with HCT-15.

For the compound `O=C1c2nccc([N+](=O)[O-])c2-c2nc3ccccc3c3ccnc1c23`, the IC50 in the test on J82 was found to be 0.5 µM; with PC-3 it was 4.2 µM; in the test with MCF7, 0.07 µM; in the test on U-87 MG, 0.07 µM; in the test with SW1088 (human), 5.5 µM; in [2] it was 0.7 µM. In addition, the IC50 in the test on A-427 was 2.4 µM; with T47D [3], 0.6 µM; with LoVo, 0.09 µM; in the test on A549, 0.8 µM; in the test with U373 MG it was 0.09 µM; in the test on HCT-15 it was 0.6 µM.

Turning to `COc1ccnc2c1-c1nc3ccccc3c3ccnc(c13)C2=O`, the half-inhibitory concentration (IC50) was 0.0009 µM in the test on J82; 0.06 µM in the test on PC-3; below 0.0001 µM in the test with MCF7; below 0.0001 µM with U-87 MG; 0.06 µM in the test on SW1088 (human); 0.006 µM in [2]. Further, the IC50 in the test with A-427 is 0.005 µM; with T47D [3], 0.03 µM; in the test with LoVo, 0.0003 µM; with A549, 0.0003 µM; in the test with U373 MG, below 0.0001 µM; in the test on HCT-15, 0.002 µM.

As for `Nc1ccnc2c1C(=O)c1c(-c3ccccc3NC(=O)C(F)(F)F)ccnc1C2=O`, the IC50 in the test on J82 came to 2.7 µM; in the test with PC-3 it was 0.6 µM; with MCF7, 0.8 µM; with U-87 MG it was 0.3 µM; in the test on SW1088 (human), 0.8 µM; in [2], 0.7 µM. The half-inhibitory concentration (IC50) stood at 0.5 µM with A-427; 1.2 µM in the test on T47D [3]; 0.7 µM in the test with LoVo; 0.6 µM in the test with A549; 0.9 µM in the test on U373 MG; 0.6 µM with HCT-15.

As for `O=C1c2ncccc2-c2nc3ccccc3c3ccnc1c23`, the IC50 was 0.007 µM in the test with J82; 0.04 µM in the test on PC-3; 0.0009 µM in the test with MCF7; below 0.0001 µM with U-87 MG; 0.06 µM in the test with SW1088 (human); below 0.0001 µM in test [2]. The IC50 in the test on A-427 turned out to be 0.0008 µM; with T47D [3], 0.01 µM; in the test on LoVo, 0.02 µM; in the test with A549 it was 0.02 µM; in the test with U373 MG, 0.0007 µM; in the test on HCT-15, 0.005 µM.
